Measurements published in ChEMBL document CHEMBL3046238, “Synthesis and biological activity evaluation of 1,2,3-thiadiazole derivatives as potential elicitors with highly systemic acquired resistance” (2009).
Activity calls are given as the source filed them. The rule behind the calls is not given here.

Experiments:
Format in all cases: functional
[1] = system: Cytospora mali; test: Antifungal activity against Valsa mali assessed as growth inhibition at 50 ug/mL measured after 2 days post dose; settings: for inhibition of growth at 50 µg/mL: 48 h, read-out: GI
[2] = system: Alternaria mali; test: Antifungal activity against Alternaria mali assessed as growth inhibition at 50 ug/mL measured after 2 days post dose; settings: for inhibition of growth at 50 µg/mL: 48 h, read-out: GI
[3] = system: Sclerotinia sclerotiorum; test: Antifungal activity against Sclerotinia sclerotiorum assessed as growth inhibition at 50 ug/mL measured after 2 days post dose; settings: for inhibition of growth at 50 µg/mL: 48 h, read-out: GI
[4] = system: Botrytis cinerea; test: Antifungal activity against Botryotinia fuckeliana assessed as growth inhibition at 50 ug/mL measured after 2 days post dose; settings: for inhibition of growth at 50 µg/mL: 48 h, read-out: GI
[5] = system: Puccinia triticina; test: Antifungal activity against Puccinia triticina inoculated on 500 ug/mL compound pre-treated wheat plants with 3 to 5 leaves assessed as growth inhibition
Outline: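 Healthy wheat plants at the 3-5 leaf stage were sprayed with compound (500 μg/mL) and then inoculated with spores. Inhibition percentage was calculated against the corresponding spore stack.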

[6] = system: Alternaria solani; test: Antifungal activity against Alternaria solani assessed as growth inhibition at 50 ug/mL measured after 2 days post dose; settings: 48 h, read-out: GI
[7] = system: Fusarium oxysporum f. sp. vasinfectum; test: Antifungal activity against Fusarium oxysporum f. sp. vasinfectum assessed as growth inhibition at 50 ug/mL measured after 2 days post dose; settings: for inhibition of growth at 50 µg/mL: 48 h, read-out: GI
[8] = system: Alternaria kikuchiana; test: Antifungal activity against Alternaria kikuchiana assessed as growth inhibition at 50 ug/mL measured after 2 days post dose; settings: for inhibition of growth at 50 µg/mL: 48 h, read-out: GI
[9] = system: Colletotrichum gloeosporioides; test: Antifungal activity against Glomerella cingulata assessed as growth inhibition at 50 ug/mL measured after 2 days post dose; settings: for inhibition of growth at 50 µg/mL: 48 h, read-out: GI
[10] = system: Colletotrichum lagenaria; test: Antifungal activity against Colletotrichum lagenaria assessed as growth inhibition at 50 ug/mL measured after 2 days post dose; settings: 48 h, read-out: GI
[11] = system: Ustilaginoidea virens; test: Antifungal activity against Villosiclava virens assessed as growth inhibition at 50 ug/mL measured after 2 days post dose; settings: for inhibition of growth at 50 µg/mL: 48 h, read-out: GI
[12] = system: Fusarium graminearum; test: Antifungal activity against Fusarium graminearum assessed as growth inhibition at 50 ug/mL measured after 2 days post dose; settings: 48 h, read-out: GI
Outline: (§1)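 Compound stock at 500 μg/mL in DMF, diluted with sterile water in the dish and mixed into potato dextrose agar before setting. A 4 mm diameter fungal plug is placed on the plate and cultured at 24-26 °C. Colony diameter is measured after 2 days.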

[13] = system: Phomopsis asparagi; test: Antifungal activity against Phomopsis asparagi assessed as growth inhibition at 50 ug/mL measured after 2 days post dose; settings: for inhibition of growth at 50 µg/mL: 48 h, read-out: GI
[14] = system: Mycosphaerella arachidis; test: Antifungal activity against Mycosphaerella arachidis assessed as growth inhibition at 50 ug/mL measured after 2 days post dose; settings: 48 h, read-out: GI
[15] = system: Fusarium oxysporum; test: Antifungal activity against Fusarium oxysporum assessed as growth inhibition at 50 ug/mL measured after 2 days post dose; settings: for inhibition of growth at 50 µg/mL: 48 h, read-out: GI
[16] = system: Fusarium fujikuroi; test: Antifungal activity against Fusarium fujikuroi assessed as growth inhibition at 50 ug/mL measured after 2 days post dose; settings: 48 h, read-out: GI
[17] = system: Tobacco mosaic virus; test: (§2) Induction of systemic acquired resistance against Tobacco mosaic virus (TMV) in tobacco plants exposed to 50 ug/mL compound through leaf spray followed by 7 days culture under green house conditions assessed as inhibition of viral growth in leaves infected with Tobacco mosaic virus (TMV) measured 72 hr post viral infection by half-leaf juice rubbing method; design: scale not given: the % may be the effect or the level left
Outline: (§3)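 Tobacco plants received compound by leaf spray or by soil irrigation, with double-distilled water as CK. Newly grown leaves were then rub-inoculated with TMV (5.88×10-2 μg/mL), and plants were kept at 25 °C for 72 h. Lesions on inoculated leaves were counted. Inhibition = (CK−A)/CK×100 from mean lesion numbers versus control.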

[18] = system: Tobacco mosaic virus; test: as §2, with “500” for “50”; design: scale not given: the % may be the effect or the level left; outline: as §3
[19] = system: Ceratobasidium cereale; test: Antifungal activity against Ceratobasidium cereale assessed as growth inhibition at 50 ug/mL measured after 2 days post dose; settings: 48 h, read-out: GI
[20] = system: Botryosphaeria berengeriana; test: Antifungal activity against Botryosphaeria berengeriana assessed as growth inhibition at 50 ug/mL measured after 2 days post dose; settings: 48 h, read-out: GI
[21] = system: Phytophthora infestans; test: Antifungal activity against Phytophthora infestans assessed as growth inhibition at 50 ug/mL measured after 2 days post dose; outline: as §1
[22] = system: Rhizoctonia solani; test: Antifungal activity against Rhizoctonia solani assessed as growth inhibition at 50 ug/mL measured after 2 days post dose; settings: 48 h, read-out: GI

SMILES | inhibition of growth at 50 µg/mL [1] [%] | inhibition of growth at 50 µg/mL [2] [%] | inhibition of growth at 50 µg/mL [3] [%] | inhibition of growth at 50 µg/mL [4] [%] | growth inhibition (GI) [5] | inhibition of growth at 50 µg/mL [6] [%] | inhibition of growth at 50 µg/mL [7] [%] | inhibition of growth at 50 µg/mL [8] [%] | inhibition of growth at 50 µg/mL [9] [%] | inhibition of growth at 50 µg/mL [10] [%] | inhibition of growth at 50 µg/mL [11] [%] | inhibition of growth at 50 µg/mL [12] [%] | inhibition of growth at 50 µg/mL [13] [%] | inhibition of growth at 50 µg/mL [14] [%] | inhibition of growth at 50 µg/mL [15] [%] | inhibition of growth at 50 µg/mL [16] [%] | Activity [18] [%] | growth inhibition (GI) [4] | growth inhibition (GI) [11] | growth inhibition (GI) [13] | also measured
Cc1nnsc1C(=O)Nc1nc(-c2ccccc2)cs1 | 22.2 | 10 | 47.3 | 8.3 | 0% | 15.8 | 40 | 37.5 | 15.8 | 6.7 | 55.6 | 18.8 | 6.3 | 14.3 | 13.3 | 64.3 | 70 | – | – | – | Activity [17]: 74%
Cc1nnsc1C(=O)Nc1nc(-c2ccc(Cl)cc2)cs1 | 88.9 | 15 | 61.5 | 12 | 0% | 0 | 40 | 0 | 68.4 | 13.3 | 11.1 | 18.8 | 37.5 | 29.4 | 46.7 | 64.3 | 40 | – | – | – | –
COc1ccc(-c2nnc(-c3snnc3C)o2)cc1 | 47.2 | 37.9 | 23.5 | 31 | 0% | 17.6 | 0 | – | 29.4 | – | 29.4 | 37.9 | – | 17.6 | 0 | 0 | 80 | – | – | – | inhibition of growth at 50 µg/mL [19]: 31%; inhibition of growth at 50 µg/mL [20]: 33.3%; growth inhibition (GI) [21]: inactive; inhibition of growth at 50 µg/mL [22]: 0%; Activity [17]: 78%
CCCc1sc(NC(=O)c2snnc2C)nc1-c1ccc(Cl)cc1Cl | 4.3 | 6.9 | 22.2 | – | 30% | 4 | 3.6 | – | 12 | 11.8 | – | 25 | – | 35.7 | 10 | 21.1 | 20 | inactive | inactive | inactive | growth inhibition (GI) [8]: inactive
Cc1nnsc1C(=O)Nc1nc(-c2ccc([N+](=O)[O-])cc2)cs1 | 26.1 | 24.1 | 11.1 | – | inactive | 20 | 14.3 | 0 | 8 | 17.6 | – | 37.5 | – | 35.7 | 13.3 | 5.3 | 0 | inactive | inactive | inactive | –
CCc1cnc(NC(=O)c2snnc2C)s1 | 61.1 | 25 | 3.3 | 0 | – | 21 | 5 | 43.8 | 36.8 | 26.7 | 50 | 50 | 31.3 | 35.7 | 53.3 | 0 | 30 | – | – | – | –
CCCCCCc1cnc(NC(=O)c2snnc2C)s1 | 31 | – | 71.4 | 25 | – | 21 | – | 0 | – | 26.7 | – | 0 | – | 29.4 | – | 64.3 | 0 | – | inactive | inactive | growth inhibition (GI) [2]: inactive; growth inhibition (GI) [7]: inactive; growth inhibition (GI) [9]: inactive; growth inhibition (GI) [15]: inactive
COc1ccc(-c2csc(NC(=O)c3snnc3C)n2)cc1 | 8.7 | 15.5 | 5.6 | – | 45% | 4 | 0 | – | 4 | 5.9 | – | 25 | – | 14.3 | 3.3 | 10.5 | 35 | inactive | inactive | inactive | growth inhibition (GI) [8]: inactive
CCc1sc(NC(=O)c2snnc2C)nc1-c1ccc(Cl)cc1Cl | 44.4 | 35 | 61.5 | 40 | 0% | 33.3 | 20 | 37.5 | 20.1 | 26.7 | 33.3 | 25 | 12.5 | 14.3 | 13.3 | 64.3 | 0 | – | – | – | –
COc1cccc(-c2nnc(-c3snnc3C)o2)c1 | 41.2 | 27.6 | 23.5 | 13.8 | 39% | 11.7 | 0 | – | 0 | – | 0 | 31 | – | 17.6 | 0 | 17.2 | 0 | – | – | – | inhibition of growth at 50 µg/mL [19]: 13.8%; inhibition of growth at 50 µg/mL [20]: 33.3%; inhibition of growth at 50 µg/mL ([21]; 48 h, read-out: GI): 20%; inhibition of growth at 50 µg/mL [22]: 0%
Cc1csc(NC(=O)c2snnc2C)n1 | – | 50 | – | – | inactive | 35.7 | – | 17.6 | – | 17.6 | – | 7.1 | – | 29.4 | 15 | 64.3 | 70 | inactive | inactive | inactive | growth inhibition (GI) [1]: inactive; growth inhibition (GI) [3]: inactive; growth inhibition (GI) [7]: inactive; growth inhibition (GI) [9]: inactive; Activity [17]: 81%
